Reference: ChEMBL document CHEMBL1667739, “Pitiprolamide, a proline-rich dolastatin 16 analogue from the marine cyanobacterium Lyngbya majuscula from Guam” (J Nat Prod, 2011)

Experiments:
Format in all cases: functional
Settings in all cases: ATCC 25177, 288 h, read-out: DIZ
[1] = system: Mycobacterium tuberculosis; test: Antimycobacterial activity against Mycobacterium tuberculosis ATCC 25177 at 10 ug after 12 days by disc diffusion assay
Procedure, shortened: (§1)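 Compound dissolved in EtOH and loaded onto sterile filter-paper discs. Dried discs were placed on an inoculated agar plate and incubated 12 days at 37 °C. The diameter of the inhibition zone was then measured.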

[2] = system: Mycobacterium tuberculosis; test: Antimycobacterial activity against Mycobacterium tuberculosis ATCC 25177 at 1 ug after 12 days by disc diffusion assay; procedure, shortened: as §1
[3] = system: Mycobacterium tuberculosis; test: Antimycobacterial activity against Mycobacterium tuberculosis ATCC 25177 at 5 ug after 12 days by disc diffusion assay; procedure, shortened: as §1

In the case of `CN[C@@H]1[C@H](O[C@H]2[C@H](O[C@H]3[C@H](O)[C@@H](O)[C@H](N=C(N)N)[C@@H](O)[C@@H]3N=C(N)N)O[C@@H](C)[C@]2(O)C=O)O[C@@H](CO)[C@H](O)[C@H]1O` [STREPTOMYCIN], the zone of inhibition at 10 µg/disc [1] is reported as 40 mm, the zone of inhibition at 1 µg/disc [2] is reported as 0 mm and the zone of inhibition at 5 µg/disc [3] is reported as 30 mm.
